# Source: PubChem BioAssay (several laboratories)
# Wee1 degr inh – blocks degradation of human Wee1 kinase. P30291. HeLa Luc-Wee1K328M stability, luciferase luminescence; 100% = proteasome inhibitor MG132 effect. reporter increase, % at 5 µM. 1.2% of 220,000 active;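 active means activation above the mean of all tested compounds plus 3 SD, set per screening run, cut at about 8.8% in these data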;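 further: cells exposed to compound for 20 h before luminescence read; 0% = DMSO alone and 100% = MG132 at 30 µM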
# RBBP9 inh – blocks human serine hydrolase RBBP9; recombinant RBBP9, FP-Rh probe fluorescence polarization; O75884; 0.2% of 220,000 active; AID 1515; inhibition, % at 7.94 µM;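 active means inhibition above the campaign mean of all tested compounds plus 3 SD, cut at about 14% in these data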;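 further: plate controls were DMSO wells with RBBP9 for no effect and wells lacking RBBP9 protein for full effect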
#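 Test system – recombinant human RBBP9 · Input – RBBP9 2.5 µM in dispensing solution, pre-mixing · Medium – Tris buffer pH 8.0, NaCl, Pluronic · Schedule – preincubation 30 min plus labeling 45 min at 25 °C · Measured by – fluorescence polarization · Measure – % inhibition · Controls – DMSO and no-protein wells · Replicates – one well per compound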
# 14-3-3 Bad PPI – disrupts binding of bovine 14-3-3 zeta to phospho-Bad peptide | TR-FRET 14-3-3zeta/Dy647-pBad peptide displacement, 1 h | inhibition, % at 21.7 µM | 0.71% of 220,000 active | AID 781;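 active means inhibition above about 70%, limit read from the data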;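 further: 0% = full 14-3-3 plus peptide FRET controls and 100% = background without 14-3-3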
# Target sequence (P63103 whole entry, looked up): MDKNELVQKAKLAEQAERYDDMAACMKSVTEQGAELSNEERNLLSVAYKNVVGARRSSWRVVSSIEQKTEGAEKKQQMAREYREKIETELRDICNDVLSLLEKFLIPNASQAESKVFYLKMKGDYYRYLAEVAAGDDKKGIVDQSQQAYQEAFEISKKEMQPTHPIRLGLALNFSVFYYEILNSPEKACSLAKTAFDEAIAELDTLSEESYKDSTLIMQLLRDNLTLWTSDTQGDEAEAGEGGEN
# eIF4E 4G PPI – eIF4E/eIF4G interaction inhibition in translation initiation; inhibition, % at 21.7 µM; TR-FRET eIF4E-eIF4GI(517-606) binding, 2 h; 0.37% of 220,000 active; P63073+Q04637;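 further: 0% = full FRET control wells and 100% = background wells lacking eIF4GI fragment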
# p47phox inh – p47phox (human) inhibition. P14598. p47phox/p22phox peptide binding, fluorescence polarization, 2 h. inhibition, % at 24.7 µM. 0.53% of 220,000 active;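 further: 0% = p47phox with labelled peptide and 100% = labelled peptide alone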
# Target sequence (P14598 whole entry, looked up): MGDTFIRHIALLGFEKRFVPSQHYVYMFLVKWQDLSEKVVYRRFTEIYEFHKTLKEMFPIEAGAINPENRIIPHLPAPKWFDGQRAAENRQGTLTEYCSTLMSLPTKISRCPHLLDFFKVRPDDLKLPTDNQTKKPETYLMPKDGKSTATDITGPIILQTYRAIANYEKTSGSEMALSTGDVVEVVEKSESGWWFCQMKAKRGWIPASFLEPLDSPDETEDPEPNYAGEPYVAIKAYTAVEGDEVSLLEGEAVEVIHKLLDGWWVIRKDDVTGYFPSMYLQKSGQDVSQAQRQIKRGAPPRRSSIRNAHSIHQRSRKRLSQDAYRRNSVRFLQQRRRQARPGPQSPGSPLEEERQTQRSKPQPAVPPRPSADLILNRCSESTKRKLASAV
# Active calls of the source: *; . = no result given; [ ] = another dose, or the depositor's remark. Hits are enriched below; roughly 2.8% of the tested compounds scored in any of these assays.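 How the source made its calls, unless noted: active means inhibition above about 30% (limit read from the data); inactive means the rest.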
SMILES,Wee1 degr inh,RBBP9 inh,14-3-3 Bad PPI,eIF4E 4G PPI,p47phox inh
Cc1ccc(S(=O)(=O)Nc2nc3ccccc3nc2NCC2CCCO2)c(C)c1 (stereo unspecified),1.9,-9.1,2.9,-0.5,-7.8
CCC(=O)Nc1nc2ccccc2n1CCN(CC)CC,-1.4,-2.7,43.9,7.2,-3.6
CCN(CC)S(=O)(=O)c1ccc(N/N=C(\C)c2ccc3c(c2)OCO3)c([N+](=O)[O-])c1,-0.9,-16.9,17.5,-1.2,-21.1
COc1cccc(-n2c(SCC(=O)O)nnc2-c2cccnc2)c1,0.3,2.7,87.5*,-5.2,-4.2
CCN(CC)CCN1C(=O)C(=O)/C(=C(/O)c2ccc(OC(C)C)cc2)C1c1cccs1 (stereo unspecified),7.5,1.9,-2.1,4.2,-5.4
CCN=C1S/C(=C\c2ccc(O)c(OCC)c2)C(=O)N1CC,-0.7,-2.6,-6.6,2.5,-17.0
Nc1ccccc1SCc1cn2ccccc2n1,-0.5,1.7,-0.6,5.2,-8.3
COc1ccccc1OCCCCCc1c(C)n[nH]c1C,0.0,-3.7,72.3*,-1.6,-7.8
CCOC(=O)CCn1c2nc(C)cc(C)c2c(=O)n1-c1ccccc1,-2.7,-6.7,.,.,33.9*
COc1ccc(CN2CCN(c3ccc(F)cc3)CC2)c(OC)c1OC,-0.9,-5.9,-8.5,18.5,-9.4
CCN(CC)S(=O)(=O)c1ccc(OC)c(NC(=O)Cc2cccs2)c1,-1.5,-2.3,43.8,34.0*,-14.8
CCCCCN(C(=O)NC(=O)Nn1cnnc1)S(C)(=O)=O,9.9*,-1.4,3.3,4.6,-2.2
Cc1cc(NC(=O)COC(=O)c2cc(S(=O)(=O)N(C)c3ccccc3)ccc2Cl)no1,-1.7,-6.2,1.9,-13.5,-5.1
O=C(CN1CCCCC1)Nc1cccc([N+](=O)[O-])c1,0.6,2.0,3.6,-1.8,-2.9
C[C@@H](O)C1NC(=O)[C@H](CCCCN)NC(=O)c2cc([N+](=O)[O-])cc(I)c2NCCC[C@@H](C(N)=O)NC1=O (stereo partly specified),-0.1,-13.3,2.6,34.0*,-11.4
O=C(NCCCN1CCCCCC1)c1ccc(CS(=O)(=O)Cc2ccccc2F)o1,0.0,-7.4,-97.2,-57.6,89.0*
O=[N+]([O-])c1ccc(N/N=C\c2cccn2-c2ccccc2)nc1,-2.4,-1.5,-0.5,16.3,38.0*
COCCn1c(=NC(=O)c2cccs2)sc2cc(NC(C)=O)ccc21,-0.4,-0.7,9.4,2.5,-9.1
CC1(C)CC(=O)C(Sc2ccc(Br)cc2)=C(O)C1,-2.0,-1.3,-4.9,2.5,-3.8
CCc1ccc(C(=O)Nc2cc(C)ccc2F)s1,6.5,2.3,-10.6,-6.8,-12.6
COc1cccc(C(=O)N2CCN(Cc3ccccc3C(F)(F)F)CC2)c1,0.0,0.4,74.0*,-1.4,-7.4
Cc1cc(NC(=O)c2ccc(S(=O)(=O)N(C)C)cc2)no1,-1.2,-11.2,-2.8,8.5,-10.2
N#Cc1c(Cl)nsc1NN,-1.0,-4.0,-14.5,-0.9,6.5
COC(=O)N/N=C/c1ccc([N+](=O)[O-])s1,0.4,-8.7,-1.4,-2.2,1.8
CCCC(c1nnnn1Cc1ccccc1)N1CCN(c2ccccc2OC)CC1 (stereo unspecified),-0.7,2.9,83.6*,10.9,-1.9
SMILES,Wee1 degr inh,RBBP9 inh,14-3-3 Bad PPI,eIF4E 4G PPI,p47phox inh
CCOC(=O)Cn1c(=O)c(-c2ccccc2NC)nc2ccccc21,-1.2,-16.4,-7.0,-1.9,39.2*
Cc1c(CN2CCCC(C(=O)c3cccc(OC(C)C)c3)C2)c(=O)n(-c2ccccc2)n1C (stereo unspecified),-2.5,-1.1,1.5,3.8,-2.7
CCc1cc(C(=O)N2CCCC(C(=O)c3cccc4ccccc34)C2)n(C)n1 (stereo unspecified),-0.7,6.8,-17.3,0.5,0.7
O=C(O)CNC(=O)/C(=C\c1cccc([N+](=O)[O-])c1)NC(=O)c1ccco1,-1.5,1.5,0.8,-10.7,8.9
O=Nc1c(O)[nH]c2ccc(F)cc12,-1.8,9.9,-2.4,-1.0,-2.5
CCCCc1nnc2c(N(C)S(=O)(=O)c3ccccc3)nc3ccccc3n12,2.9,-4.4,13.6,-2.6,-12.0
Cc1ccc(NC(=O)CN2C(=O)S/C(=C/c3ccc(O)c([N+](=O)[O-])c3)C2=O)cc1C,-3.2,4.7,83.5*,45.5*,16.3
CCOC(=O)CN1C(=O)S/C(=C/c2cccc([N+](=O)[O-])c2O)C1=O,10.5*,-2.9,5.9,-2.8,-13.5
Nc1nc(N)nc(COc2ccccc2)n1,9.4*,3.0,-22.4,2.1,-0.8
Cc1ccccc1-c1nc(CS(=O)(=O)CC(=O)NCCN2CCOCC2)c(C)o1,-1.4,-7.0,-3.9,6.3,68.8*
CCOC(=O)c1sc2nc3c(SCCC(=O)O)cc(C(=O)c4cc(OC)ccc4O)cn3c(=O)c2c1C,-1.9,-17.7,64.2,57.4*,-17.4
O=C1C(Br)=Cc2cccc3cccc1c23,-2.5,-0.5,-2.8,-7.8,30.8*
O=C(c1ccc(F)cc1)C1CCN(C(=O)Nc2ccccc2Cl)CC1,-2.7,-4.1,6.9,4.2,-17.6
C=CCNC(=O)NC(=O)COC(=O)CNS(=O)(=O)c1ccc(F)c(F)c1F,1.2,11.1,-0.4,6.4,-2.8
CC1(C)CC(=O)c2sc(NS(C)(=O)=O)nc2C1,1.8,-6.6,71.1*,2.0,-4.3
Cn1nc(-c2ccccc2)c(C(O)c2ccc(Cl)cc2)c1Cl (stereo unspecified),0.7,-5.5,-2.0,-0.4,-2.7
COc1cc(N=c2ssnc2Cl)cc(OC)c1OC,2.7,-9.4,37.7,66.9*,1.0
CC(=O)N(/C=C1\SC(=S)N(c2ccccc2)C1=O)c1ccccc1,10.1*,-25.6,-5.1,-1.3,-42.8
O=C(O)c1cccc(-n2cccc2C=C2C(=O)c3ccccc3C2=O)c1,0.5,1.9,1.5,3.5,-52.8
Cc1cc(C(=O)OCC(=O)NCc2ccccc2Cl)c(C)o1,2.2,-6.8,72.5*,-2.6,1.8
C/C(=N\NC(=O)C(=O)Nc1c(C)n(C)n(-c2ccccc2)c1=O)c1ccncc1,2.4,-4.3,-5.4,-4.2,-1.3
CCOC(=O)c1c(NC(=O)c2cc(-c3ccc(O)cc3)on2)sc(C(C)=O)c1C,-2.4,5.2,65.0,31.4*,-11.0
COc1ccc(C2C(C#N)=C(N)OC3=C2C(=O)CC(C)(C)C3)cc1Cn1nc(C)c([N+](=O)[O-])c1C (stereo unspecified),-1.3,-9.4,5.4,5.4,-6.4
CCOC(=O)c1oc2cc(OC(C)=O)ccc2c(=O)c1-c1ccc(OC)c(OC)c1,9.3*,-5.3,2.7,1.5,-13.0
CC(=O)NC(Cc1cccc(F)c1)C(=O)NC1CCN(C(=O)c2ccc(C)cc2)CC1 (stereo unspecified),0.2,-10.8,-5.1,-0.2,0.7
Cc1cc(C(=O)NNC(=O)c2ccc(S(=O)(=O)N(C)C)cc2)c(C)o1,9.5*,-1.5,9.7,-2.7,-12.2
CCCOc1ccc(/C(O)=C2/C(=O)C(=O)N(CCCn3ccnc3)C2c2ccc(C)o2)cc1 (stereo unspecified),9.7*,-1.9,-1.4,0.2,-10.6
COc1ccc(C(=O)N2C(=S)NC(=O)/C2=C\c2ccc(C)cc2)cc1,-1.3,0.3,83.9*[fluorescence artefact?],16.6,-135.9
